The values that follow come from ChEMBL document CHEMBL1130340, “Semisynthetic derivatives of purpuromycin as potential topical agents for vaginal infections” (1997).

Converted amounts (≈) assume the structure as drawn.

Format in all cases: functional
One experiment deals with Bacteroides fragilis. Description: In vitro antimicrobial activity against Bacteroides fragilis ATCC 25285. The method, boiled down:
(§1)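 Anaerobe MIC by broth microdilution in Wilkins-Chalgren broth; inoculum 5 × 10^5 cfu/mL; 37 °C.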

The next experiment relates to Candida albicans. In words: In vitro antimicrobial activity against Candida albicans L145. In outline:
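Candida: broth microdilution MIC in phosphate-buffered Yeast Nitrogen Base broth with glucose (1% w/v) and L-asparagine (0.15% w/v); inoculum about 10^4 cfu/mL; 37 °C, 20–24 h.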

The test system of another experiment is Enterococcus faecalis. In words: In vitro antimicrobial activity against Enterococcus faecalis ATCC 7080. In outline: (§2)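 Broth microdilution MIC in Oxoid Iso-Sensitest broth; inoculum about 10^4 cfu/mL; 37 °C for 20–24 h.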
The next experiment deals with Escherichia coli. In words: In vitro antimicrobial activity against Escherichia coli L47. The method, boiled down:
as §2

The next experiment concerns Haemophilus influenzae. Description: In vitro antimicrobial activity against Haemophilus influenza ATCC 19418. The method, boiled down:
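Broth microdilution MIC in Brain Heart Infusion broth plus 1% (v/v) supplement C; inoculum about 10^4 cfu/mL; 37 °C.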

A further experiment relates to Neisseria gonorrhoeae. In words: In vitro antimicrobial activity against Neisseria gonorrhoeae L997. The method, boiled down:
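Broth microdilution MIC in GC Base broth plus 1% (v/v) IsoVitaleX; inoculum about 10^4 cfu/mL; 37 °C.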

For the next experiment, the system named is Pseudomonas aeruginosa. In words: In vitro antimicrobial activity against Pseudomonas aeruginosa ATCC 10145. In outline:
as §2

The next experiment relates to Cutibacterium acnes. In words: In vitro antimicrobial activity against Propionibacterium acnes ATCC 6919. In outline:
as §1

Experiment [1] has as its system Staphylococcus aureus. In words: In vitro antimicrobial activity against Staphylococcus aureus L1 65 30% bovine serum. In outline:
(§3)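 Broth microdilution MIC against S. aureus L165 in Iso-Sensitest broth, 37 °C, 20–24 h.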

In experiment [2] the test system is Staphylococcus aureus. In words: In vitro antimicrobial activity against Staphylococcus aureus L165. In outline:
as §2

Experiment [3] relates to Staphylococcus aureus. Description: In viro antimicrobial activity against Staphylococcus aureus L165 10 x e+6 cfu/ml. In outline:
as §3

Experiment [4] deals with Staphylococcus haemolyticus. Description: In vitro antimicrobial activity against Staphylococcus haemolyticus L602. The method, boiled down: as §2
A further experiment relates to Streptococcus pneumoniae. Description: In vitro antimicrobial activity against Streptococcus pneumoniae L44. In outline: (§4)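 Streptococci: broth microdilution MIC in Todd Hewitt broth; inoculum about 10^4 cfu/mL; 37 °C, 20–24 h.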
The next experiment has as its system Streptococcus pyogenes. In words: In vitro antimicrobial activity against Streptococcus pyogenes L49. In outline: as §4
A further experiment deals with Proteus vulgaris. In words: In vitro antimicrobial activity against Proteus vulgaris ATCC881. The method, boiled down: as §2
Experiment [5] relates to Staphylococcus epidermidis. Description: In vitro antimicrobial activity against Staphylococcus epidermidis ATCC 12228. In outline:
as §2

Another experiment has as its system Trichomonas vaginalis. Description: Antimicrobial activity against Trichomonas vaginalis. In outline: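 Broth microdilution in Trichomonas Culture Medium Base plus 10% horse serum; about 10^5 cells/mL; 48 h at 37 °C under N2-CO2-H2; MIC read by microscopy for viable (motile) protozoa.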

Turning to `COC(=O)c1cc2cc3c(c(O)c2c(=O)o1)OC1(CC2=C(O1)C(=O)c1c(O)c(NCC#N)cc(O)c1C2=O)CC3O` (stereo not given), the MIC with Bacteroides fragilis was 0.5 µg/mL (≈ 0.889 µM); against Candida albicans, more than 128 µg/mL; against Enterococcus faecalis, 0.13 µg/mL (≈ 0.231 µM); in the experiment on Escherichia coli it was more than 128 µg/mL; in the experiment on Haemophilus influenzae, 0.13 µg/mL (≈ 0.231 µM); against Neisseria gonorrhoeae, 0.06 µg/mL (≈ 0.107 µM). The MIC with Pseudomonas aeruginosa is more than 128 µg/mL; against Cutibacterium acnes it was 0.016 µg/mL (≈ 0.0284 µM); with Staphylococcus aureus [1], 2 µg/mL (≈ 3.56 µM); with Staphylococcus aureus [2] it was 0.13 µg/mL (≈ 0.231 µM); in the experiment with Staphylococcus aureus [3] it was 0.13 µg/mL (≈ 0.231 µM); in [4], 0.13 µg/mL (≈ 0.231 µM). The MIC in the experiment on Streptococcus pneumoniae is 0.03 µg/mL (≈ 0.0533 µM); in the experiment on Streptococcus pyogenes it was 0.13 µg/mL (≈ 0.231 µM); against Proteus vulgaris it was more than 128 µg/mL; in experiment [5], 0.13 µg/mL (≈ 0.231 µM).

With `COC(=O)c1cc2cc3c(c(O)c2c(=O)o1)OC1(CC2=C(O1)C(=O)c1c(O)c(NCCNC(=O)OC(C)(C)C)cc(O)c1C2=O)CC3O` (stereo not given), the MIC is 0.5 µg/mL (≈ 0.75 µM) with Bacteroides fragilis; more than 128 µg/mL against Candida albicans; 0.13 µg/mL (≈ 0.195 µM) against Enterococcus faecalis; more than 128 µg/mL against Escherichia coli; 1 µg/mL (≈ 1.5 µM) in the experiment on Haemophilus influenzae; 0.13 µg/mL (≈ 0.195 µM) against Neisseria gonorrhoeae. Further, the MIC in the experiment with Pseudomonas aeruginosa was more than 128 µg/mL; in the experiment with Cutibacterium acnes it was 0.016 µg/mL (≈ 0.024 µM); in the experiment on Staphylococcus aureus [1] it was 2 µg/mL (≈ 3 µM); against Staphylococcus aureus [2], 0.13 µg/mL (≈ 0.195 µM); in the experiment with Staphylococcus aureus [3], 0.13 µg/mL (≈ 0.195 µM); in experiment [4] it was 0.06 µg/mL (≈ 0.09 µM). The MIC was 0.06 µg/mL (≈ 0.09 µM) with Streptococcus pneumoniae, 0.13 µg/mL (≈ 0.195 µM) in the experiment with Streptococcus pyogenes, more than 128 µg/mL with Proteus vulgaris and 0.06 µg/mL (≈ 0.09 µM) in experiment [5].

For the compound `CCCNc1cc(O)c2c(c1O)C(=O)C1=C(CC3(CC(O)c4cc5cc(C(=O)OC)oc(=O)c5c(O)c4O3)O1)C2=O` (stereo not given), the MIC with Bacteroides fragilis is 0.03 µg/mL (≈ 0.0531 µM); in the experiment with Candida albicans, more than 128 µg/mL; in the experiment on Enterococcus faecalis, 0.06 µg/mL (≈ 0.106 µM); in the experiment with Escherichia coli, more than 128 µg/mL; against Haemophilus influenzae, 0.13 µg/mL (≈ 0.23 µM); against Neisseria gonorrhoeae it was 0.06 µg/mL (≈ 0.106 µM). In addition, the MIC in the experiment on Pseudomonas aeruginosa is more than 128 µg/mL; with Staphylococcus aureus [1], 2 µg/mL (≈ 3.54 µM); in the experiment with Staphylococcus aureus [2], 0.03 µg/mL (≈ 0.0531 µM); with Staphylococcus aureus [3], 0.03 µg/mL (≈ 0.0531 µM); in experiment [4], 0.06 µg/mL (≈ 0.106 µM); against Streptococcus pneumoniae it was 0.03 µg/mL (≈ 0.0531 µM). Further, the figures for the MIC (with Streptococcus pyogenes; against Proteus vulgaris; in experiment [5]) were 0.13 µg/mL (≈ 0.23 µM), more than 128 µg/mL and 0.016 µg/mL (≈ 0.0283 µM), respectively.

`COC(=O)c1cc2cc3c(c(O)c2c(=O)o1)OC1(CC2=C(O1)C(=O)c1c(O)c(NCC(F)(F)F)cc(O)c1C2=O)CC3O` (stereo not given): the MIC was 0.06 µg/mL (≈ 0.0991 µM) in the experiment with Bacteroides fragilis; 8 µg/mL (≈ 13.2 µM) against Candida albicans; 0.03 µg/mL (≈ 0.0496 µM) with Enterococcus faecalis; more than 128 µg/mL with Escherichia coli; 0.06 µg/mL (≈ 0.0991 µM) against Haemophilus influenzae; 0.06 µg/mL (≈ 0.0991 µM) against Neisseria gonorrhoeae. Also, the MIC in the experiment with Pseudomonas aeruginosa is more than 128 µg/mL; against Cutibacterium acnes, 0.008 µg/mL (≈ 0.0132 µM); against Staphylococcus aureus [1], 2 µg/mL (≈ 3.3 µM); with Staphylococcus aureus [2] it was 0.016 µg/mL (≈ 0.0264 µM); with Staphylococcus aureus [3] it was 0.03 µg/mL (≈ 0.0496 µM); in experiment [4], 0.016 µg/mL (≈ 0.0264 µM). Besides, the MIC was 0.06 µg/mL (≈ 0.0991 µM) with Streptococcus pneumoniae, 0.13 µg/mL (≈ 0.215 µM) against Streptococcus pyogenes, more than 128 µg/mL against Proteus vulgaris and 0.016 µg/mL (≈ 0.0264 µM) in experiment [5].

With `Cc1ncc([N+](=O)[O-])n1CCO` [METRONIDAZOLE], in the experiment with Trichomonas vaginalis, the MIC came to 0.25 µg/mL (≈ 1.46 µM).

Regarding `COC(=O)c1cc2cc3c(c(O)c2c(=O)o1)OC1(CC2=C(O1)C(=O)c1c(O)c(NCCN)cc(O)c1C2=O)CC3O` (stereo not given), the MIC was more than 128 µg/mL against Bacteroides fragilis; more than 128 µg/mL with Candida albicans; 2 µg/mL (≈ 3.53 µM) against Enterococcus faecalis; more than 128 µg/mL against Escherichia coli; 32 µg/mL (≈ 56.5 µM) in the experiment on Haemophilus influenzae; 64 µg/mL (≈ 113 µM) with Neisseria gonorrhoeae. Also, the MIC was more than 128 µg/mL against Pseudomonas aeruginosa; 0.5 µg/mL (≈ 0.883 µM) in the experiment on Cutibacterium acnes; 8 µg/mL (≈ 14.1 µM) with Staphylococcus aureus [1]; 1 µg/mL (≈ 1.77 µM) with Staphylococcus aureus [2]; 1 µg/mL (≈ 1.77 µM) in the experiment with Staphylococcus aureus [3]; 1 µg/mL (≈ 1.77 µM) in [4]. For the same compound, the MIC is 1 µg/mL (≈ 1.77 µM) against Streptococcus pneumoniae, 2 µg/mL (≈ 3.53 µM) against Streptococcus pyogenes, more than 128 µg/mL with Proteus vulgaris and 1 µg/mL (≈ 1.77 µM) in experiment [5].
